Data set [1] can be described thus: Cytotoxicity against resting human PBMC cells assessed as cell growth inhibition incubated for 72 hrs by MTT assay. Type of data set: toxicity, cell-based.
In data set [2] the test system is HD-MB03. Put plainly: Sensitization of chemotherapy induced cytotoxicity against human HD-MB03 cells assessed as inhibition of cell growth at 1.25 uM incubated for 72 hrs in presence of 1 unit of vincristine, etoposide, cisplatin, cyclophosphamide by resazurin dye based analysis (reference value: 91.53 +/- 1.15%). Format: functional.
In data set [3] the test system is HD-MB03. Put plainly: Induction of cell cycle arrest in human HD-MB03 cells assessed as accumulation of cells at S phase at 10 uM incubated for 72 hrs by RNase/PI staining based cytofluorimetric analysis (reference value: 40.9%). Format: functional.
In data set [4] the test system is HD-MB03. As to the kind of experiment: Induction of apoptosis in human HD-MB03 cells assessed as cell shrinkage at 20 uM incubated for 24 hrs in presence of chloroquine by bright field imaging analysis. Type of data set: functional, cell-based.
Data set [5] relates to HD-MB03. As to the kind of experiment: Sensitization of chemotherapy induced cytotoxicity against human HD-MB03 cells assessed as inhibition of cell growth at 1.25 uM incubated for 72 hrs in presence of 0.12 unit of vincristine, etoposide, cisplatin, cyclophosphamide by resazurin dye based analysis (reference value: 51.43 +/- 1.17%). Type of data set: functional.
Data set [6] has as its system HD-MB03. As to the kind of experiment: Sensitization of chemotherapy induced cytotoxicity against human HD-MB03 cells assessed as inhibition of cell growth at 5 uM incubated for 72 hrs in presence of 0.12 unit of vincristine, etoposide, cisplatin, cyclophosphamide by resazurin dye based analysis (reference value: 51.43 +/- 1.17%). Format: functional.
The subject of data set [7] is HD-MB03. As to the kind of experiment: Sensitization of chemotherapy induced cytotoxicity against human HD-MB03 cells assessed as inhibition of cell growth at 2.5 uM incubated for 72 hrs in presence of 2 unit of vincristine, etoposide, cisplatin, cyclophosphamide by resazurin dye based analysis (reference value: 97.7 +/- 1.3%). Type of data set: functional.
Data set [8] addresses BAG family molecular chaperone regulator 3 (Homo sapiens, UniProt O95817). Put plainly: Binding affinity to CM4 sensorchip immobilized C-terminal His tagged human BAG3 transfected in HEK293T cells assessed as signal saturation at 50 uM by SPR analysis.
For another data set, the system named is RS4-11. As to the kind of experiment: Antiproliferative activity against human RS4-11 cells assessed as cell growth inhibition incubated for 72 hrs by resazurin dye based analysis. Format: functional. Put shortly: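 Cells seeded at 2000/well, treated 24 h later with compounds in a 6-point 2-fold dose series, duplicate wells, two independent experiments. After 72 h, resazurin was added at 44 µM final for 3 h at 37 °C and fluorescence was read at 590 nm. Viability was normalized to 1 µM bortezomib (positive) and 0.5% DMSO (negative) controls. GI50 is the mean ± SEM of dose-response curves.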

Data set [9] has as its system HD-MB03. Put plainly: Induction of autophagy in human HD-MB03 cells assessed as autophagic vacuole formation in presence of chloroquine at 20 uM incubated for 24 hrs by bright field imaging analysis. Type of data set: functional, cell-based.
Data set [10] deals with HD-MB03. Put plainly: Sensitization of chemotherapy induced cytotoxicity against human HD-MB03 cells assessed as inhibition of cell growth at 5 uM incubated for 72 hrs in presence of 0.25 unit of vincristine, etoposide, cisplatin, cyclophosphamide by resazurin dye based analysis (reference value: 73.44 +/- 0.92%). Format: functional.
For data set [11], the system named is HD-MB03. As to the kind of experiment: Sensitization of chemotherapy induced cytotoxicity against human HD-MB03 cells assessed as inhibition of cell growth at 10 uM incubated for 72 hrs in presence of 0.12 unit of vincristine, etoposide, cisplatin, cyclophosphamide by resazurin dye based analysis (reference value: 51.43 +/- 1.17%). Type of data set: functional.

Consider one compound from ChEMBL document CHEMBL5335790, “Design, synthesis and biological evaluation of novel 2,4-thiazolidinedione derivatives able to target the human BAG3 protein” (Eur J Med Chem, 2023).

Structures are written as SMILES. The source made the active and inactive calls. The rule behind the calls is not given here.

Sequence of BAG family molecular chaperone regulator 3 (O95817 whole entry): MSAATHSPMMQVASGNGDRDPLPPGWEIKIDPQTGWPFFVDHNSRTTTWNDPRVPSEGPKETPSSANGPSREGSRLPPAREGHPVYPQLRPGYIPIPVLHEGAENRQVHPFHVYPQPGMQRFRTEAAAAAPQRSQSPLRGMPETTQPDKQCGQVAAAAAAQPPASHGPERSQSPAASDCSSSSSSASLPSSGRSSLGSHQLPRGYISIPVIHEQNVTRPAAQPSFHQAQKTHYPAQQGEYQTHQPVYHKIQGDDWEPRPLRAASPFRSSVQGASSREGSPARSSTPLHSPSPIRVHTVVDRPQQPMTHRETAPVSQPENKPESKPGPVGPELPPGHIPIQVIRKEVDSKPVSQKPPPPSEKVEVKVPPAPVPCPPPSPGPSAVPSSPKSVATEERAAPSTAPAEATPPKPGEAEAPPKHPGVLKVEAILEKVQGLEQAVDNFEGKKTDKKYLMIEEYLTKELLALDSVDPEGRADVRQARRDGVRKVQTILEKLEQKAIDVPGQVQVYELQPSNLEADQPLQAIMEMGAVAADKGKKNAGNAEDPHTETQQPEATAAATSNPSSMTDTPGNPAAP

With `CC(C(=O)N1CCOCC1)N1C(=O)S/C(=C\c2cccc(O)c2O)C1=O` (racemic), the concentration for 50% growth inhibition (GI50) at 72 h in data set [1] was greater than 100 µM. Moreover, the values for the inhibition at 1.25 µM in the data set on HD-MB03 [2] and in the data set on HD-MB03 [5] were 93.1% and 47.7%, respectively. Besides, the Activity in the data set with HD-MB03 [3] stood at 24.8%. Moreover, the outcome (in the data set on HD-MB03 [4]; in [8]) was Active. Moreover, the inhibition at 5 µM in the data set on HD-MB03 [6] stood at 62.3%; in the data set on HD-MB03 [10] it was 76.7%. Besides, in the data set with HD-MB03 [7], the inhibition at 2.5 µM was 95.4%. For the same compound, the GI50 in the data set on RS4-11 was determined as 6.7 µM. The outcome in the data set on HD-MB03 [9] was inactive. Moreover, the inhibition at 10 µM with HD-MB03 [11] came out at 75.8%.
